System: MS2 coat protein
Test: apparent Kd, MS2 coat protein; higher = weaker binding; RNA-MaP array; FMN 200 µM where present
In short: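 The apparent Kd comes from binding curves fitted cluster by cluster, filtered, and summarised as a median. Those curves followed SNAP-549-labelled MS2 coat protein from 0.7 or 1.5 nM, doubling to 3 µM, on Illumina sequencing-chip clusters where stalled E. coli RNA polymerase had transcribed the designs, without and then with constant ligand. The buffer was 100 mM Tris-HCl pH 7.5, 80 mM KCl, 4 mM MgCl2, BSA, DTT, yeast tRNA and Tween-20, and green signal was normalised to red-channel RNA signal and control-cluster median Fmax.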

[1] = designed as: ON switch for flavin mononucleotide, no ligand
[2] = ligand present: flavin mononucleotide, designed as: ON switch for flavin mononucleotide
[3] = designed as: OFF switch for flavin mononucleotide, no ligand
[4] = ligand present: flavin mononucleotide, designed as: OFF switch for flavin mononucleotide

Sequence | apparent Kd [1] | apparent Kd [2] | apparent Kd [3] | apparent Kd [4]
UGGUACAUCGGAGGAUAUCAUGUAGAUACAUGAGGAUCACCCAUGUCGUACGAGAGUACGGAGAUUGAGAAGGCCGAUGUACCU | 30.7 nM | 16.4 nM |  | 
GUACUGACAGGAUAUACAUGAGGAUCACCCAUGUCCUUAUGCUGACAAAAGUCAGCGUGUAGAAGGGUCUGUAC |  |  | 141 nM | 385 nM
UGAGUGCGUGUUAGGAUAUGGUUUGGUGUUUCGGGCUAGAAGGGACAUGAGGAUCACCCAUGUAACUGGCGGGU |  |  | 53.3 nM | 51 nM
UUUAUGUGAGGAUAUAGUACUCCUUCUAUUAUUUUUGAGUACUAGAAGGCACAUGAGGAUCACCCAUGUAGUAC |  |  | 22.5 nM | 48.6 nM
UAAAAGCGAGGAUAUACAUGAGGAUCACCCAUGUGAGGCGAAACGCCUCGGGCCAUCAGUAGAAGGUGCAAAAC |  |  | 109 nM | 84.8 nM
GUUCAACAUGAGGAUCACCCAUGUAGAAGGCGCUCCGACAUUUUGUAGAACGAGGUGGGUGCGGGCGAGGAUAUACGUGGCGCU |  |  | 48.4 nM | 89.6 nM
CUUAGUAUCUAGGAUAUCUAGUACAUAGUAUCUAGAGAAGGAGAUACAUGAGGAUCACCCAUGUUCUGUGUUCU |  |  | 23.9 nM | 68.7 nM
GGACAUGGGAAACCACAUGGAGAUAAGGAUAUAUAGAUGACAUGAGGAUCACCCAUGUAUGGCGAAUAGAAGGUAUGAGUGUGA | 153 nM | 16.2 nM |  | 
GCCGGAGAAGGAUAUACAUGAGGAUCACCCAUGUUCUUGGGCGAAAUAAAUUCCUAGAGUAGAAGGUCUAGGCA |  |  | 18.7 nM | 41.5 nM
GGAUAGGACAGAGGAUAUACGUGCUAGAGAUACUAGCAAAAUUUCCUCACAUGAGGAUCACCCAUGUAGAAGGCUGACCUAUCG |  |  | 14.9 nM | 412 nM
AAAGUUGGUAGGCCCUCGGCACAUGAGGAUCACCCAUGUAAGGAGGAUAUGCCCGGUACCCGCUGGCAGAAGGCCUUAUAAGAA |  |  | 12.2 nM | 110 nM
AGUGUGUGGCAGGAUAUGCGAUUUGUCGGUGAAGCAGAAGGGUCUACAUGAGGAUCACCCAUGUGUGCGGUUGA |  |  | 141 nM | 381 nM
UUGUUGUGAGGAUAUCCAAUAUAUGACAUGAGGAUCACCCAUGUUUCCACUCGUACCUCCGGAGAAGGCACUUAUU |  |  | 31.7 nM | 28.7 nM
AGAUUACGAGGAUAUCGAUUUUAGUACAUGAGGAUCACCCAUGUUAUCCAGGUCUCGUUUCGAGAAGGCGUGAUUC |  |  | 303 nM | 132 nM
GGGCUGUCAGGAUAUCUCGGGCUCGGGUAAACUCGGGCUCGGGAGAAGGGACAUGAGGAUCACCCAUGUGGCCC |  |  | 30.4 nM | 33 nM
CGUAAGAUGCAGAAGGUGUUAGCUAGAGCUACGACAUGAGGAUCACCCAUGUACUAGAAACAGUACAAGGAUAUGCAUCUUACU | 18.4 nM | 6.25 nM |  | 
AAAUCCGAAGGAUAUACAUCAAAAGCAAACUGACCCUCACGACAUGAGGAUCACCCAUGUAGAAGGUUGGAAAU |  |  | 20.3 nM | 18.1 nM
CAGGUAGACUGAGGAUAUACACAAAACAGCUAGUCUAUCUAGCUGAUCACAUGAGGAUCACCCAUGUAGAAGGCAGUCUGCCUG |  |  | 19.2 nM | 55.2 nM
GUUUGUUAUUAGAAGGUGCCAGCGAGAGCUGCACAUGAGGAUCACCCAUGUUGUCGGUGACGACGCAAGGAUAUGGUGGUGGAU | 715 nM | 169 nM |  | 
CUUUUGUGAGGAUAUCAGUAGUAAAAUAAUAAAUAUACUACUGAGAAGGCACAUGAGGAUCACCCAUGUUCCUC |  |  | 37.8 nM | 233 nM
UGAAUCAAUACAGGAUAUGGUGACGCACAUGAGGAUCACCCAUGUCCGCAGCGUGCUAAGCACGCCCAGAAGGGUAUUGAUCUG | 1010 nM | 81 nM |  | 
GUGCCUAACUAGAAGGCAGUAUGCAAAGCAUUCUGAGGAUAUGGGUUCCGGAAACGGACAUGAGGAUCACCCAUGUGGCACAAA | 312 nM | 20.3 nM |  | 
AUUGUUAAGUUAGGAUAUAGUAAAAUAAUUUAAUUAGAAGGAGCUCACAUGAGGAUCACCCAUGUAAGAGGAUCACCCAUGUAU |  |  | 23.5 nM | 18.9 nM
UACAUCGGAGGAUAUACAUGAGGAUCACCCAUGUGAGUGUAAGGGAGCGUAAGCGGGUGUAGAAGGCCGUCUUU |  |  | 58.3 nM | 49.5 nM
UGUAAGAUGCAGAAGGUGUUAGCUAGAGCUACGACAUGAGGAUCACCCAUGUACUAGAAACAGUACAAGGAUAUGCAUCUUACU | 18 nM | 6.53 nM |  | 

Sequence | apparent Kd [1] | apparent Kd [2] | apparent Kd [3] | apparent Kd [4]
GGUAAAUAAAGAGUACUGUUUUGAACAUGAGGAUCACCCAUGUAGGAUAUGCGAGUUUUGAAUUUGCAGAAGGACAUUUUUAGC |  |  | 19.6 nM | 20.4 nM
UCCGCUCGAGGAUAUACAUGAGGAUCACCCAUGUUUCCCUGUUGUUUGGCCUCAGGAUGUAGAAGGCGACGCUA |  |  | 18.3 nM | 23.6 nM
AGUACGUCAGGAUAUCUGAUGUCUAACUUCGGUUAGACAUCAGAGAAGGGACAUGAGGAUCACCCAUGUACAAA |  |  | 41.8 nM | 36.9 nM
UGUGAGUUGAUGUUAGAUCGGAGUACAUGAGGAUCACCCAUGUAGGAUAUUCAAAGACGCAGAUAGAAGAAGGACAUAGGUUUC |  |  | 15.2 nM | 14.3 nM
UGAGCAGAAGGAUAUGCGUAAUGGCCGUGAGGCCUAGAUCUACAUGAGGAUCACCCAUGUAGAAGGUCUGUUCU |  |  | 15.3 nM | 15.2 nM
UCGAUGCUAGGAUAUACGUAUACCUCCACCGUUGAUUCCUAACAUGAGGAUCACCCAUGUAGAAGGAGCAUCUA |  |  | 23.8 nM | 23.6 nM
GCGAUUUUGUAAGGAUAUACACCAGUUUUAAGUGUAGAAGGUACUUACAUGAGGAUCACCCAUGUAUAAAUGUAUAAUAGUCGC | 6.92 nM | 6.87 nM |  | 
UUUCCAUAGAUAGGAUAUCAGUUUACAUGAGGAUCACCCAUGUUCUCUUUGGUUAUAAUUAUAUCUGAGAAGGAUCUUGAUGAA | 29.6 nM | 26.3 nM |  | 
AAAAAGUGAUGGUAGGAUAUUGGAAAAGCCACAUGAGGAUCACCCAUGUCAAAAAACCUAAAAAACAAGAAGGGCUGUUAUAAAAA | 18.5 nM | 14.8 nM |  | 
CGUCCACAUGAGGAUCACCCAUGUCAGGAUAUACAAAUGCCAGGUCGCGGGCCAGGCGGUAGAAGGGACGUGGC |  |  | 23.1 nM | 18.6 nM
GGCGGCGCGGGCCACCGCAGGACCAGAAGGACAUGAGGAUCACCCAUGUAGCAGAACAGGGCGGUGUAGGAUAUGGCAGGCUCG |  |  | 24.9 nM | 45.8 nM
GGAGCGGAAGGAUAUGCUGCGGGAUUGAAUGGAAAGAAAAUACAUGAGGAUCACCCAUGUAGAAGGUCCGUGAA |  |  | 18.2 nM | 54.2 nM
GUGCAAUGAGGAUAUACGUAGGUGAAAAUCUGUGUGCUCCUACAUGAGGAUCACCCAUGUAGAAGGCAUGUCAC |  |  | 17.1 nM | 28.2 nM
UGUAUGUGGGCAGGAUAUACAUGAAUAUAUAUGAUGUAGUAUGAUGUAACAUGAGGAUCACCCAUGUAGAAGGGCCGGUGUAUG |  |  | 165 nM | 214 nM
AUUAUAUAGACAGGAUAUUGAUUAUUAUUUUAACAUGAGGAUCACCCAUGUAGCCUUAUGUAUAGCAAGAAGGGUCAUUUAUUA |  |  | 135 nM | 206 nM
GUAGCAUAAUCAGGAUAUUCAGCGAAUAGAUUGACAUGAGGAUCACCCAUGUGGCGAAAGCCUCGGGAGAAGGGAUAAUGCUAC | 399 nM | 76.8 nM |  | 
CCACCCUGAGGAUAUCCACCCUCAUACAUGAGGAUCACCCAUGUUCAUGCCUGAGUUCCCGGAGAAGGCAGAUUCC |  |  | 109 nM | 87.2 nM
GGACGUGUCGUUUACAUGAGGAUCACCCAUGUCGAUGGACAUGAGGAUAUGGAUCCGAAUCGGAUCCAGAAGGCAUGCACGUCC | 85.3 nM | 18.9 nM |  | 
CUUUGAUGAGGAUAUCGAGGUUAGUACAUGAGGAUCACCCAUGUUAUCCAGGUGUCGGAUCGAGAAGGUAUUGGAC |  |  |  | 17.5 nM
GAUUAUAAGUAAGGAUAUGUAUAUGAAACAUAUACAGAAGGUACAUGAGGAUCACCCAUGUUCUUGCAGCGCGAAUAUGUAAUC |  |  | 18.9 nM | 27.7 nM
AGUCAUACAGGAUAUACAUGAGGAUCACCCAUGUUUAUCCUAAAAUAAAGAUCCUCAUGUAGAAGGGUAUGACA |  |  | 12.8 nM | 12.6 nM
AACUUACAUGAGGAUCACCCAUGUGAGGAUAUAUAAAUAUAUAUGUUAUUGUAUGUUUGUAGAAGGCGCGUGAU |  |  | 52.2 nM | 51.2 nM
CUCGUGUUAGGAUAUGGAUAGCCGUUUGACGAGCGAGGGCACUAGAAGGAACAUGAGGAUCACCCAUGUAAAAA |  |  | 21.3 nM | 21.1 nM
UACAUGAGGAUCACCCAUGUUUUGUCGUGUAUGGUAUUUAUCUAGGAUAUCGUGUUAUUUAACCACGAGAAGGAGAGUAUCAAU |  |  | 27.5 nM | 26.7 nM

Reference: the EternaBench riboswitch data
